Measurements reported in PMC2920599 (Journal of medicinal chemistry, 2010).
Where a name gives a salt, the structure may show the parent alone. Read-outs that look alike come from different tables or passages of the source.

What was measured:
[1] = system: Leukemia; experiment: NCI 60 cell panel, five-concentration assay, leukemia subpanel; type: cell-based; details: total growth inhibition; 48 h exposure
[2] = system: NSCLC; experiment: NCI 60 cell panel, five-concentration assay, NSCLC subpanel; type: cell-based; details: total growth inhibition; 48 h exposure
[3] = system: Colon; experiment: NCI 60 cell panel, five-concentration assay, colon subpanel; type: cell-based; details: total growth inhibition; 48 h exposure
[4] = system: CNS; experiment: NCI 60 cell panel, five-concentration assay, CNS subpanel; type: cell-based; details: total growth inhibition; 48 h exposure
[5] = system: Melanoma; experiment: NCI 60 cell panel, five-concentration assay, melanoma subpanel; type: cell-based; details: total growth inhibition; 48 h exposure
[6] = system: Ovarian; experiment: NCI 60 cell panel, five-concentration assay, ovarian subpanel; type: cell-based; details: total growth inhibition; 48 h exposure
[7] = system: Renal; experiment: NCI 60 cell panel, five-concentration assay, renal subpanel; type: cell-based; details: total growth inhibition; 48 h exposure
[8] = system: Prostate; experiment: NCI 60 cell panel, five-concentration assay, prostate subpanel; type: cell-based; details: total growth inhibition; 48 h exposure
[9] = system: Breast; experiment: NCI 60 cell panel, five-concentration assay, breast subpanel; type: cell-based; details: total growth inhibition; 48 h exposure
[10] = system: full NCI 60 cell panel; details: for GI50: read-out: GI50 MG-MID (mean GI50)
[11] = system: MCF-7 breast cancer cells; experiment: Growth and death of MCF-7 cells; type: cell-based, human; details: 200 nM, viable cells counted daily
Procedure, shortened: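 MCF-7 cells grown in RPMI 1640 with 10% FBS and 2 mM L-glutamine at 37°C, 5% CO2. Plated at 2×10^4 cells/cm2; compound added 24 h later from 10 mmol/L DMSO working solutions, with DMSO-only controls. Cells harvested with 0.11% trypsin/0.02% EDTA and counted; viability by trypan blue exclusion. Treated vs control compared by Student t-test, P<0.05.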

[12] = system: p53; experiment: Western blotting of p53 in MCF-7 cells; type: cell-based, human; details: 5 μM; for p53 expression: 20 h
[13] = system: ERK1/2; experiment: Western blotting of ERK1/2 phosphorylation in MCF-7 cells; type: cell-based, human; details: 5 μM, 20 h
Procedure, shortened: (§1)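 MCF-7 cells treated 20 h, then collected in 20 mM HEPES pH 7.5 with 5 mM DTT, 2 mM EDTA, 0.1% CHAPS, 0.1% Triton X-100 and protease inhibitors, and freeze-thawed twice. Extracts run on SDS-PAGE at 80 μg protein/lane and immunoblotted for total and phosphorylated ERK1/2 and Akt, p53, p21 and β-actin. Blots representative of at least three experiments.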

[14] = system: Akt; experiment: Western blotting of Akt phosphorylation in MCF-7 cells; type: cell-based, human; details: 5 μM, 20 h
Procedure, shortened: as §1

[15] = system: p21; experiment: Western blotting of p21 in MCF-7 cells; type: cell-based, human; details: 5 μM, 24 h
[16] = system: Bax; experiment: Bax content in MCF-7 cells; type: cell-based, human
Procedure, shortened: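 MCF-7 cells seeded at 1×10^4 cells/cm2 on glass coverslips and treated. Then fixed in 3% p-formaldehyde, washed with 0.1 M glycine in PBS, and permeabilised in 70% ice-cold ethanol. Stained 1 h at room temperature with mouse monoclonal anti-Bax, then FITC anti-mouse IgG for 1 h, with propidium iodide for nuclei. Confocal imaging used sequential 488 and 568 nm excitation; image representative of three experiments.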

[17] = system: MCF-7 cells; experiment: Cell cycle analysis of MCF-7 cells by flow cytometry; type: cell-based, human; details: 200 nM, 24 and 48 h
[18] = system: female athymic nude mouse; details: in vivo, ip
[19] = system: full NCI 60 cell panel; experiment: cells; details: Homo sapiens, 48 h, read-out: GI50 MG-MID (mean GI50)
[20] = calculated panel mean, 48 h exposure
[21] = read-out: LC50 MG-MID (mean LC50), calculated panel mean, 48 h exposure

Row | SMILES | TGI Leukemia [1] [µM] | TGI NSCLC [2] [µM] | TGI Colon [3] [µM] | TGI CNS [4] [µM] | TGI Melanoma [5] [µM] | TGI Ovarian [6] [µM] | TGI Renal [7] [µM] | TGI Prostate [8] [µM] | TGI Breast [9] [µM] | CC50 [10] [µM] | TGI MG-MID (mean TGI) [10, 20] [µM] | GI50 [10, 20] [µM] | other results
1 | COc1cc2c(/C=C3/C(=O)Nc4ccc(Br)cc43)c(Cl)[nH]c2cc1C [Compound 4] | 6.17 | 14.13 | 6.76 | 8.91 | 9.55 | 8.13 | 10.96 | 7.94 | 10.47 | 39.8 | 9.33 |  | 
2 | COc1cc2c(/C=C3/C(=O)Nc4cc(Cl)ccc43)c(Cl)[nH]c2cc1C [Compound 7] | 4.79 | 11.48 | 3.55 | 4.37 | 11.48 | 14.79 | 7.08 | 5.25 | 2.63 |  | 6.61 | 0.21 | 
3 | COc1cc2c(cc1C)NC(=O)/C2=C/c1c(Cl)n(C)c2cc(C)c(OC)cc12 [Compound 8] | 60.26 | 97.72 | 87.10 | 87.10 | 45.71 | 91.20 |  | 97.72 | 77.62 |  | 77.62 | 24 | CC50 [10, 21]: 91.2 µM
4 | COc1cc2c(/C=C3/C(=O)Nc4ccc(Br)cc43)c(Cl)n(C)c2cc1C [Compound 9] | 20.89 | 9.33 | 6.03 | 7.08 | 7.41 | 13.49 | 6.76 | 8.91 | 4.90 | 36.3 | 8.32 | 1.66 | 
5 | COc1cc2c(/C=C3/C(=O)Nc4ccc(N(C)C)cc43)c(Cl)n(C)c2cc1C [Compound 10] | 44.67 | 91.20 | 70.79 | 60.26 | 67.61 | 77.62 | 69.18 | 97.72 | 54.95 |  | 67.61 |  | CC50 [10, 21]: 97.7 µM
6 | COc1cc2c(/C=C3/C(=O)Nc4cc(Cl)ccc43)c(Cl)n(C)c2cc1C [Compound 12] | 1.74 | 11.48 | 0.95 | 1.20 | 7.08 | 2.34 | 15.85 |  | 5.62 | 49 | 3.80 |  | effect on MCF-7 cell growth (total cell number) [11]: blocked MCF-7 cell growth within 48 h; p53 expression [12]: caused a p53 increase; induction of p53 (densitometry) ([12]; 24 h): threefold induction of p53; ERK phosphorylation [13]: decreased ERK phosphorylation; Akt phosphorylation [14]: only slightly decreased; increase of p21 (densitometry) [15]: about 90%; cellular Bax by immunofluorescence microscopy ([16]; 5 μM, 24 h): considerable Bax accumulation; increase of Bax, densitometric analysis of Western blotting ([16]; n=3, data not shown): 2.8 times; cell cycle distribution: G2/M phase [17]: marked accumulation of MCF-7 cells in the G2/M phase; sub-G1 peak (apoptotic cells) [17]: a notable cell population was observed in a sub-G1-peak
7 | COc1cc2c(/C=C3/C(=O)N(C)c4ccccc43)c(Cl)n(C)c2cc1C [Compound 13] | 4.07 | 33.11 | 8.51 | 4.47 | 14.13 | 18.20 | 10.23 | 10.00 | 13.18 | 77.6 | 11.48 | 0.32 | 
8 | COc1cc2c(/C=C3/C(=O)N(C)c4ccc(O)cc43)c(Cl)n(C)c2cc1C [Compound 14] | 0.47 | 6.03 | 3.55 | 1.74 | 7.41 | 11.75 | 4.27 | 3.16 | 1.70 | 33.9 | 3.39 | 0.1 | 
9 | COc1cc2c(cc1C)N(C)C(=O)/C2=C/c1c(Cl)n(C)c2cc(C)c(OC)cc12 [Compound 15] | 56.23 | 69.18 | 83.18 | 26.92 | 67.61 | 60.26 | 41.69 | 67.61 | 36.31 | 87.1 | 52.48 | 14.1 | 
10 | COc1cc2c(cc1C)N(C)C(=O)/C2=C/c1c(Cl)[nH]c2ccccc12 [Compound 16] | 7.41 | 12.30 | 9.33 | 7.59 | 18.20 | 11.75 | 12.88 | 21.38 | 8.32 |  | 10.96 | 0.45 | effect on MCF-7 cell growth (total cell number) [11]: initially decreased cell proliferation, however after 24 h, the cells recovered and started to grow; p53 expression [12]: caused a p53 increase; ERK phosphorylation [13]: decreased ERK phosphorylation; maximum tolerated dose (MTD) [18]: 100 mg/kg
11 | CN(C)c1ccc2[nH]c(Cl)c(/C=C3/C(=O)Nc4ccc(Cl)cc43)c2c1 [Compound 18] | 17.78 | 10.00 | 7.24 | 5.50 | 11.22 | 11.75 | 8.13 | 13.49 | 9.12 | 38.9 | 9.77 |  | 
12 | CN(C)c1ccc2[nH]c(Cl)c(/C=C3/C(=O)Nc4ccc(O)cc43)c2c1 [Compound 19] | 13.49 | 31.62 | 20.42 | 36.31 | 25.70 | 52.48 | 33.88 | 53.70 | 33.88 |  | 29.51 | 4.37 | 
13 | COc1ccc2c(c1)/C(=C\c1c(Cl)[nH]c3ccc(N(C)C)cc13)C(=O)N2 [Compound 20] | 10.23 | 15.49 | 9.55 | 7.94 | 15.49 | 15.14 | 13.80 | 19.05 | 8.51 | 49 | 12.02 | 2.29 | 
14 | CC[C@]1(O)C[C@H]2CN(CCc3c([nH]c4ccccc34)[C@@](C(=O)OC)(c3cc4c(cc3OC)N(C=O)[C@H]3[C@@](O)(C(=O)OC)[C@H](OC(C)=O)[C@]5(CC)C=CCN6CC[C@]43[C@@H]65)C2)C1 [Vincristine sulfate, reference compound] | 15.85 | 15.85 | 3.98 | 6.31 | 7.94 | 19.95 | 19.95 | 6.31 | 7.94 |  | 10.00 |  | GI50 [19]: 0.2 µM
